MEKK2 mut-MEK5 = signal of MEK5 binding to mutant human MEKK2 PB1 domain | 0.35% of 290,000 active | percent response, % at 10 µM | AID 1530 | bead flow cytometry, Alexa488-MEK5 binding to MEKK2 mutant; in the data active means percent response above about 24%, passing the limit was not always enough
DSG3 Ab inh = inhibitors of pemphigus antibody binding to human desmoglein-3; DSG3-coupled beads, scFv-anti-DSG3-GFP binding, flow cytometry; stronger effect = lower value; AID 588358; 0.48% of 310,000 active; binding (percent of control), % at 10 µM; P32926;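 active means binding more than 3 SD below its plate's average and above zero; inconclusive means below that plate limit but binding exactly zero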;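 further: hits lower antibody fragment binding to DSG3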
UBC13 polyUb = human UBC13 polyubiquitination inhibition | P61088 | inhibition, % at 20 µM | 0.47% of 330,000 active | UBC13 polyubiquitin chain formation, TR-FRET; in the data active means inhibition above about 45%, passing the limit was not always enough; inconclusive means no clear call, values can overlap the other calls
Target sequence (P61088 whole entry, looked up): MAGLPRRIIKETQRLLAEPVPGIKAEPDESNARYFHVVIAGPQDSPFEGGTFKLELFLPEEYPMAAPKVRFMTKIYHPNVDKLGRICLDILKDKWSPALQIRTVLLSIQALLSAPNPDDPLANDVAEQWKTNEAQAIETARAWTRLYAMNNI
MEKK2 WT-MEK5 = raises or lowers MEK5 binding to wildtype human MEKK2 PB1 domain | AID 1531 | bead flow cytometry, Alexa488-MEK5 binding to MEKK2 WT; actives lie on both sides | 1.1% of 290,000 active | Q9Y2U5 | binding response (% of control), % at 10 µM; in the data active means binding response below about 67% or above about 130%; inconclusive means no clear call, values can overlap the other calls; inactive means in between
Apaf1 inhib = human Apaf-1 inhibition; O14727; reconstituted apoptosome caspase-3 activity, DEVD-Rh110 fluorescence; inhibition, % at 20 µM; 0.71% of 330,000 active; AID 489030; active means inhibition of at least 40% at 20 µM;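 further: plate controls were DMSO wells for no effect and DEVD-CHO caspase inhibitor wells for full effect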
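Material: biochemical Apaf-1 apoptosome reconstitution. Medium: Hepes buffer, pH 7.5. Also added: cytochrome c activation, bis-DEVD rhodamine 110 substrate. Timing: 30 min compound preincubation, 50 min activation, room temperature. Measured by: rhodamine 110 fluorescence at Ex 480/Em 540 nm.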
MEKK3 PB1 HTS = modulators (inhibitors or enhancers) of MEK5 binding to human MEKK3 PB1 domain | bead-based flow cytometry, Alexa488-MEK5 binding to MEKK3; actives lie on both sides; 0 = blocked by unlabeled MEK5, 100 = vehicle | 1.4% of 290,000 active | Q99759 | binding response (% of control), % at 10 µM;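 active means binding response more than 3 SD above or below the average of its plate-row segment, actives on both sides; inconclusive means wells at one plate position flagged as instrument error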;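 further: Alexa488 bead fluorescence after subtracting the streptavidin-only scavenger bead signal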
Apaf-1 inh conf = confirmation of Apaf-1 inhibitors. inhibition, % at 20 µM. 25% of 1,800 active. reconstituted apoptosome, caspase-3 DEVD-Rh110 fluorescence. shares compounds with Apaf1 inhib;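 active means mean inhibition of at least 40% at 20 µM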;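 further: plate controls were DMSO wells for no effect and DEVD-CHO caspase inhibitor control wells for full effect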
Rh110 quench = interferes with Rh110 fluorescence, flagging false Apaf-1 inhibitors; shares compounds with Apaf1 inhib; Rh110 fluorescence interference, quenched caspase reaction; activation (fluorescence interference), % at 20 µM; 1,800 tested, under 10 active;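 active means signal rise of 40% or more at 20 µM, treated as a fluorescence artifact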
Apaf1 inh interf = Apaf-1 inhibitor counter-screen fluorescence artifact; shares compounds with Apaf1 inhib; fluorescence interference counterscreen, Apaf-1 assay format; IC50, µM; 460 tested, under 10 active; AID 588538; call rule not given here
* hit, by the source's call; ? = inconclusive; . = no result shown. Rows were chosen to be rich in hits. Some 3.2% of all compounds tested hit in one or more screens of this group.

SMILES | MEKK2 mut-MEK5 | DSG3 Ab inh | UBC13 polyUb | MEKK2 WT-MEK5 | Apaf1 inhib | MEKK3 PB1 HTS | Apaf-1 inh conf | Rh110 quench | others
Cc1cccc(C(=O)NC(=S)NNC(=O)c2ccccc2Cl)c1 | -1 | 96 | -37 | 104 | -1 | 107 | . | .
Cc1ccc(C(=O)N2CCCN(c3nc4cc5c(cc4cc3C#N)OCO5)CC2)cc1 | 3 | . | -26 | 93 | 67* | 99 | 23 | -2
O=C(NC1(O)C(=O)c2ccccc2C1=O)c1ccc(C(F)(F)F)cc1 | -12 | 98 | -38 | 87 | 96* | 87 | 98* | 13 | Apaf1 inh interf=>100
COc1cc(NC2CCCCC2O)c2nc(-c3ccc(Cl)cc3)ccc2c1 (stereo unspecified) | -6 | 106 | -28 | 89 | 55* | 96 | 22 | 19
CC(=O)Nc1cccc(NC(=S)Nc2cccc(Cl)c2C)c1 | -9 | 95 | -2 | 90 | -8 | 81 | . | .
CCCOC(=O)c1ccc(NC(=O)c2ccccc2OC)cc1 | -3 | 109 | 4 | 105 | 16 | 106 | . | .
Cc1cccc(N2C(=O)c3ccc(C(=O)Nc4ccccn4)cc3C2=O)c1 | -5 | 98 | -4 | 104 | 6 | 99 | . | .
O=C(Nc1nc(-c2ccc(Cl)cc2Cl)cs1)c1ccc(OCC2CCCO2)cc1 (stereo unspecified) | -1 | 84 | 12 | 105 | 10 | 103 | . | .
O=C(CN1C(=O)c2ccccc2S1(=O)=O)Nc1ccon1 | . | 119 | -2 | . | 2 | . | . | .
Cc1cccc(C(=O)N2CCCC(N3CCN(c4ccccc4)CC3)C2)n1 (stereo unspecified) | 0 | 96 | 4 | 101 | -1 | 100 | . | .
O=C(CC1NCCc2ccccc21)Nc1ccccc1 (stereo unspecified) | 2 | 96 | 1 | 104 | -7 | 111 | . | .
Cc1ccc(-n2nc3ccc(N)cc3n2)cc1Cl | 1 | 86 | -4 | 107 | 96* | 108 | 47* | 2 | Apaf1 inh interf=>100
CCN(C(=O)COC(=O)/C=C/c1ccco1)C1CCCCC1 | . | . | -10 | . | -11 | . | . | .
O=C1c2ccccc2[C@@H]2C[C@@H](O)[C@H](Nc3cccc4ccccc34)CCN12 | . | 105 | . | . | 53* | . | 28 | 8
CC(=O)c1ccc(OCCCC(=O)N2CCN(S(=O)(=O)c3ccc(C)cc3C)CC2)cc1 | . | 108 | 28 | . | 40* | . | 32 | 0
COc1cc(/C=C2\SC(=S)N(NC(=O)c3ccc(O)c(OC)c3)C2=O)ccc1O | 1 | 95 | -97 | 93 | 7 | 103 | . | .
COCCn1c(SCC(=O)NN2C(=O)NC(C)(c3ccccc3)C2=O)nnc1-c1ccncc1 (stereo unspecified) | . | 102 | 1 | . | -4 | . | . | .
CN1c2ccccc2C(C)(C)C12C=Nc1c(cc(N3CCOCC3)c3ccccc13)O2 (stereo unspecified) | . | 102 | -16 | . | 69* | . | 19 | 3
COC(=O)C1=C(C)N(Cc2ccccc2)C(=NCc2ccc(OC)cc2)N[C@H]1c1ccccc1 | . | 139 | 44 | . | 51* | . | 12 | 6
COc1ccc(OC)c2c1C(=O)c1ccccc1C2=O | 1 | . | -38 | 97 | 63* | 98 | -1 | -7
CN1N=C(C(C)(C)C)CC1=O | 0 | 94 | -8 | 95 | 41* | 100 | 11 | 7
CCN(CC)CCNCc1cc(Cl)ccc1OCc1ccccc1F | 15 | 101 | 19 | 143 | -1 | 98 | . | .
CN1CCN(c2ccc(-c3cccc(NC(=O)COc4ccccc4)c3)nn2)CC1 | . | 109 | 0 | . | 47* | . | 14 | 5
CCc1ccccc1NC(=O)C1=CN2CCS(=O)(=O)N=C2C=C1 | . | 85 | -6 | . | 7 | . | . | .
CC1Cc2nc(SCC(N)=O)n(C)c(=O)c2S1 (stereo unspecified) | 8 | 99 | -2 | 106 | -2 | 107 | . | .
SMILES | MEKK2 mut-MEK5 | DSG3 Ab inh | UBC13 polyUb | MEKK2 WT-MEK5 | Apaf1 inhib | MEKK3 PB1 HTS | Apaf-1 inh conf | Rh110 quench | others
Cc1ccccc1NC1=C/C(=N\S(=O)(=O)c2ccc(C(=O)O)cc2)c2ccccc2C1=O | -8 | 90 | -164 | 92 | 97* | 101 | 98* | 3 | Apaf1 inh interf=>100
CCCN1C(=O)/C(=C/c2cc(C)n(C)c2C)SC1=Nc1ccc(OC)cc1 | . | 108 | -14 | . | 41* | . | 19 | 9
CCCC(=O)OCCNc1cc(SCc2ccco2)c2nonc2c1[N+](=O)[O-] | 1 | . | -38 | 106 | 57* | 127 | -1 | 0
CCCCN1CC(COCc2ccccc2)Oc2cccc(OCCN3C(=O)[C@@H]4[C@H](C3=O)C3C=C[C@H]4C3)c2S1(=O)=O (stereo partly specified) | . | 100 | . | . | . | . | . | .
COc1cccc(C(=O)NC(=S)Nc2ccc(N3CCCC3)cc2)c1 | -16 | ? | -8 | 91 | 26 | 88 | . | .
CC(C)(C)OC(=O)N1CCC(c2cc(=O)n3[nH]c(-c4ccc(Cl)cc4)cc3n2)CC1 | -7 | 100 | -12 | 99 | 3 | 96 | . | .
CC1CCCN(c2sc(S(C)(=O)=O)nc2S(=O)(=O)c2ccc(Cl)cc2)C1 (stereo unspecified) | -1 | 104 | -4 | 101 | 18 | 100 | . | .
O=[N+]([O-])c1ccc(N2CCN(S(=O)(=O)c3ccccc3)CC2)c2cccnc12 | -13 | 103 | 13 | 89 | 7 | 94 | . | .
NS(=O)(=O)c1ccc2c(c1)C1C=CCC1C(C1CC=CCC1)N2 (stereo unspecified) | 1 | . | -6 | 101 | 47* | 100 | 21 | 0
C[C@H](NS(=O)(=O)c1ccc(Cl)cc1)C(=O)OCC(=O)NCCc1ccc(S(N)(=O)=O)cc1 | . | 103 | . | . | . | . | . | .
CCCOc1cc(NCc2ccccc2)c2ncn(C(C)C)c2c1 | . | 110 | 25 | . | 44* | . | 54* | 22 | Apaf1 inh interf=>100
Nc1ccc(Oc2ncccn2)cc1 | 0 | 103 | -7 | 95 | 44* | 97 | 52* | 8 | Apaf1 inh interf=>100
COc1ccc(C(=O)CCC(=O)N2CCN(c3ccc(C)cc3)C(C)C2)cc1 (stereo unspecified) | 1 | . | -1 | 99 | 9 | 99 | . | .
O=C1/C(=C/c2cccc([N+](=O)[O-])c2)CCc2ccccc21 | -1 | 86 | 15 | 98 | 14 | 96 | . | .
COC(=O)CCC(=O)OC1(C)C(=O)C=C2C=C(C3CC3)N(C3CC3)C=C2C1=O (stereo unspecified) | 5 | 96 | -38 | 96 | 54* | 109 | 37 | -2

Source: PubChem
